Measurements taken from ChEMBL document CHEMBL6071149, “Synthesis and photo-induced anticancer activity of new 2-phenylethenyl-1H-benzo[e]indole dyes” (Eur J Med Chem, 2024).
Activity calls are given as the source filed them.

What was measured:
Format in all cases: functional, cell-based
G-361 [1] = experiment: Induction of ROS production in human G361 cells pretreated for 4 hrs followed by light irradiation of 5 to 10 J/cm2 measured immediately by CM-H2DCFA probe based analysis; settings: dose <= 4.0 µM
In short: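 Cells loaded next day with 5 µM CM-H₂DCFDA for 30 min, then placed in prewarmed PBS with 5 mM glucose. Compound exposure 4 h, followed by 414 nm irradiation at 5 or 10 J/cm²; dark samples run in parallel. Fluorescence read immediately at 492/530 nm. NAC (5 mM) pretreatment for 10 min gave negative controls. RFU normalised to untreated dark control.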

G-361 [2] = experiment: Induction of apoptosis in human G361 cells assessed as increase in cleaved PARP-1 level upto 4 uM pretreated for 4 hrs followed by light irradiation of 10 J/cm2 at 414 nm measured after 20 hrs by Western blot analysis; settings: time 24.0 hrs
In short: (§1)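 Compound exposure 4 h, then 414 nm irradiation, then 20 h further incubation. Lysates made in RIPA buffer, separated by SDS-PAGE and blotted to nitrocellulose. Primary antibodies in TBS with 4 % BSA and 0.1 % Tween 20, incubated overnight. Peroxidase secondary antibody with chemiluminescent detection. GAPDH served as loading control.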

ARN-8 cell = experiment: Induction of apoptosis in human ARN-8 cells-derived from human A375 cells assessed as increase in cleaved PARP-1 level upto 4 uM pretreated for 4 hrs followed by light irradiation of 10 J/cm2 at 414 nm measured after 20 hrs by Western blot analysis; settings: time 24.0 hrs; in short: as §1

Measured: Activity

COc1ccc(/C=C/C2=Nc3ccc4ccccc4c3C2(C)C)cc1[N+](=O)[O-]
active: G-361 [1] Dose-Dependent Effect | G-361 [2] | ARN-8 cell
